Experimental data published in article PMC7113734 (Antiviral Research, 2016).
Values after ≈ are worked out from the molar mass of the structure shown. Like-named read-outs stand apart in the source and are kept apart here.

How the values were obtained:
[1] = test system: HIVIIIB; test: Cell-to-cell virus transmission assay in CEM-SS cells; type: cell-based, HIV-1
[2] = test system: HIV strain 92US727; test: Cell-to-cell virus transmission assay in fresh human PBMCs; type: cell-based, HIV-1
Summary of the method: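 HIV-infected fresh human PBMCs treated 3 days with six concentrations of test compound. Passaged every 3 days for three passages at fixed compound concentration; 80% of culture volume replaced with fresh compound-containing medium and uninfected cells. Cell-free supernatants collected on sub-culture days for RT activity and extracellular p24 antigen. TCID50 per passage by endpoint dilution.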

[3] = test system: drug-resistant HIV-1 strains; test: Antiviral activity against drug-resistant HIV-1 strains in MT-4; type: cell-based; conditions: for EC50: MT-4
[4] = test system: HIV attachment to HeLa-CD4-LTR-β-gal cells; test: Attachment inhibition assay; type: cell-based, HIV-1; conditions: Human immunodeficiency virus 1, read-out: Attachment inhibition EC50 ± SD
[5] = test system: HL2/3 cells expressing HIV-1 gp120 and gp41 fusing with HeLa-CD4-LTR-β-gal cells; test: Fusion inhibition assay; type: cell-based; conditions: read-out: Fusion inhibition EC50 ± SD
Summary of the method: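 HeLa-CD4-LTR-β-Gal cells incubated with test compound for 1 h at 37°C/5% CO2, then co-cultured 48 h with HL2/3 cells. Cells lysed and β-galactosidase expression measured by chemiluminescent Gal-Screen.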

[6] = test system: drug resistant clinical HIV isolates; test: Antiviral activity against drug-resistant HIV-1 in PBMCs; type: cell-based; conditions: Human immunodeficiency virus 1, PBMC

In the case of CC(C)(C)NC(=O)[C@@H]1C[C@@H]2CCCC[C@@H]2CN1C[C@@H](O)[C@H](Cc1ccccc1)NC(=O)[C@H](CC(N)=O)NC(=O)c1ccc2ccccc2n1 [Saquinavir, reference compound], the RT ([1]; Passage 1, 20 nM) is reported as 25 cpm, the TCID50/mL ([1]; Passage 1, 20 nM) is reported as 0 TCID50/mL and the p24 ([1]; Passage 1, 20 nM) is reported as 794 pg/mL. It also gave an RT ([1]; Passage 2, 20 nM) of 107 cpm, a TCID50/mL ([1]; Passage 2, 20 nM) of 0 TCID50/mL and a p24 ([1]; Passage 2, 20 nM) of 1589 pg/mL. It also gave an RT ([1]; Passage 3, 20 nM) of 68 cpm, a TCID50/mL ([1]; Passage 3, 20 nM) of 0 TCID50/mL and a p24 ([1]; Passage 3, 20 nM) of 1085 pg/mL. For the same compound, the RT ([2]; Passage 1, 12.5 nM) was 281 cpm, the TCID50/mL ([2]; Passage 1, 12.5 nM) was 3.08 × 10^3 TCID50/mL and the p24 ([2]; Passage 1, 12.5 nM) was 971 pg/mL. The RT ([2]; Passage 2, 12.5 nM) was 1394 cpm, the TCID50/mL ([2]; Passage 2, 12.5 nM) was 8.30 × 10^3 TCID50/mL and the p24 ([2]; Passage 2, 12.5 nM) was 3505 pg/mL. For the same compound, the RT ([2]; Passage 3, 12.5 nM) was 7015 cpm, the TCID50/mL ([2]; Passage 3, 12.5 nM) was 1.09 × 10^5 TCID50/mL and the p24 ([2]; Passage 3, 12.5 nM) was 61,275 pg/mL.
Compound Cc1ccnc2c1NC(=O)c1cccnc1N2C1CC1 [NVP, reference compound] has an EC50 ([3]; Human immunodeficiency virus 1, read-out: Mean EC50 ± SD, positive control, AZT-resistant, RT 4xAZT (D67N/K70R/T215Y/K219Q)) of 35 nM.
COc1cc(-c2ccc(/N=N/c3ccc4c(S(=O)(=O)O)cc(S(=O)(=O)O)c(N)c4c3O)c(OC)c2)ccc1/N=N/c1ccc2c(S(=O)(=O)O)cc(S(=O)(=O)O)c(N)c2c1O [Chicago sky blue, reference compound] was tested, and the EC50 [4] was 0.64 µg/mL (≈ 0.707 µM).
For enfuvirtide [reference compound], the EC50 [5] was 80 nM.
Cc1cn([C@H]2C[C@H](N=[N+]=[N-])[C@@H](CO)O2)c(=O)[nH]c1=O [AZT, reference compound] showed an EC50 ([3]; Human immunodeficiency virus 1, read-out: Mean EC50 ± SD, positive control, AZT- and NNRTI-resistant, RT 4xAZT/L100I) of 4 nM, an EC50 ([3]; Human immunodeficiency virus 1, read-out: Mean EC50 ± SD, positive control, AZT- and NNRTI-resistant, RT 4xAZT/Y181C) of 7 nM and an EC50 ([3]; Human immunodeficiency virus 1, read-out: Mean EC50 ± SD, positive control, Atazanavir-resistant, PR I50L) of 1.5 nM. It also gave an EC50 ([3]; Human immunodeficiency virus 1, read-out: Mean EC50 ± SD, positive control, Didanosine-resistant, RT L74V) of 2 nM, an EC50 ([3]; Human immunodeficiency virus 1, read-out: Mean EC50 ± SD, positive control, Enfuviritide-resistant, Env V38A/N126K) of 1.5 nM and an EC50 ([3]; Human immunodeficiency virus 1, read-out: Mean EC50 ± SD, positive control, Indinavir-, Ritonavir-resistant, PR I84V) of 2.5 nM. The EC50 ([3]; Human immunodeficiency virus 1, read-out: Mean EC50 ± SD, positive control, Indinavir-, Ritonavir-resistant, PR V82A) was 3.5 nM, the EC50 ([3]; Human immunodeficiency virus 1, read-out: Mean EC50 ± SD, positive control, Indinavir-, Ritonavir-resistant, PR V82F/I84V) was 2 nM and the EC50 ([3]; Human immunodeficiency virus 1, read-out: Mean EC50 ± SD, positive control, Lamivudine-resistant, RT M184V) was 0.55 nM. For the same compound, the EC50 ([3]; Human immunodeficiency virus 1, read-out: Mean EC50 ± SD, positive control, NNRTI-resistant, RT K103N/Y181C) was 2 nM, the EC50 ([3]; Human immunodeficiency virus 1, read-out: Mean EC50 ± SD, positive control, NNRTI-resistant, RT K103N) was 0.9 nM and the EC50 ([3]; Human immunodeficiency virus 1, read-out: Mean EC50 ± SD, positive control, NNRTI-resistant, RT L100I) was 0.65 nM. The EC50 ([3]; Human immunodeficiency virus 1, read-out: Mean EC50 ± SD, positive control, NNRTI-resistant, RT V106A) was 2 nM, the EC50 ([3]; Human immunodeficiency virus 1, read-out: Mean EC50 ± SD, positive control, NNRTI-resistant, RT V108I) was 1.5 nM and the EC50 ([3]; Human immunodeficiency virus 1, read-out: Mean EC50 ± SD, positive control, NNRTI-resistant, RT V179D) was 1 nM. For the same compound, the EC50 ([3]; Human immunodeficiency virus 1, read-out: Mean EC50 ± SD, positive control, NNRTI-resistant, RT Y181C) was 1 nM, the EC50 ([3]; Human immunodeficiency virus 1, read-out: Mean EC50 ± SD, positive control, NNRTI-resistant, RT Y188C) was 1.5 nM and the EC50 ([3]; Human immunodeficiency virus 1, read-out: Mean EC50 ± SD, positive control, Raltegravir-resistant, IN Q148H/G140S) was 2 nM. It also gave an EC50 ([3]; Human immunodeficiency virus 1, read-out: Mean EC50 ± SD, positive control, Saquinavir-resistant, PR G48V/L90M) of 3.5 nM.
For CC(C)c1nc(CN(C)C(=O)N[C@H](C(=O)N[C@@H](Cc2ccccc2)C[C@H](O)[C@H](Cc2ccccc2)NC(=O)OCc2cncs2)C(C)C)cs1 [RTV, reference compound], the “Mean EC50 ± SD, positive control” value ([3]; {}) was “RTV 0.06 ± 0.02 nM”.
Work on Cc1nnc(C(=O)NC(C)(C)c2nc(C(=O)NCc3ccc(F)cc3)c(O)c(=O)n2C)o1 [Raltegravir, reference compound] yielded an EC50 ([6]; read-out: PBMC/HIV-1 EC50 ± SD, Multi-drug resistant AD. MDR) of 2980 ± 540 nM, an EC50 ([6]; read-out: PBMC/HIV-1 EC50 ± SD, Multi-drug resistant MDR769) of 2370 ± 1510 nM and an EC50 ([6]; read-out: PBMC/HIV-1 EC50 ± SD, NNRTI-resistant A17R) of 1990 ± 40 nM. The EC50 ([6]; read-out: PBMC/HIV-1 EC50 ± SD, NNRTI-resistant N119) was 3540 ± 890 nM, the EC50 ([6]; read-out: PBMC/HIV-1 EC50 ± SD, PI-resistant 144-44) was 3870 ± 3250 nM and the EC50 ([6]; read-out: PBMC/HIV-1 EC50 ± SD, PI-resistant 1002-60) was 2970 ± 230 nM. It also gave an EC50 ([6]; read-out: PBMC/HIV-1 EC50 ± SD, PI-resistant 1022-48) of 1320 ± 170 nM, an EC50 ([6]; read-out: PBMC/HIV-1 EC50 ± SD, PI-resistant 1026-60) of 1770 ± 850 nM and an EC50 ([6]; read-out: PBMC/HIV-1 EC50 ± SD, PI-resistant 1064-52) of 860 ± 490 nM. It also gave an EC50 ([6]; read-out: PBMC/HIV-1 EC50 ± SD, Wild Type 92US727) of 10500 ± 12700 nM.
